# Most compounds without a hit are left out; they make up all but 2% or so of the library.
# Arr AP2 block: inhibitors of beta-arrestin/AP2 binding, primary screen, biochemical, GPCR trafficking, flow cytometry; beta-arrestin 1 C-terminal peptide binding to AP2 beta2-adaptin appendage (human); FITC-arrestin peptide / GST-AP2 beads; AP2 beta2 appendage carries R879A mutation; inhibition, % at 10 µM; actives 0.31% (n = 340,000); AID 504490, 2011;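 active means inhibition above a set limit, near 3 SD of compounds lacking own fluorescence, cut at about 54% in these data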;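 further: plate controls were DMSO wells for no effect and 5 µM unlabelled arrestin peptide for full effect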
#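 System: GST-AP2 R879A glutathione beads; medium: PBS, Tween 20 0.05%, BSA 0.1%; reagent: fluorescein-tagged arrestin peptide at 50 nM final; schedule: pre-incubation 12 min, peptide binding 1 h, room temperature; detection: flow cytometry, FL1 (488/535 nm); read-out: inhibition as reduced fluorescein signal on beads, percent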
# Hep lipid drop: inhibitors of hepatocyte lipid droplet formation, primary screen, imaging, high-throughput imaging, BODIPY stain. AML12 mouse hepatocytes, oleate lipid droplets. inhibition, % at 6.5 µM. actives 0.4% (n = 240,000);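 active means lipid droplet intensity inhibited by at least 50%, with more than 500 cells counted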
#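 Material – mouse AML12 hepatocyte cell line, fixed after treatment · Compound dosing – one dose, 6.5 µM compound · Times – compound with oleate, overnight · Measured by – Image-based BODIPY and DAPI two-channel analysis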
# H9c2 TAG inh: inhibitors of triacylglycerol accumulation, primary screen, cell-based, uHTS, fluorescence, H9c2. H9c2 cells, Nile Red lipid (TAG) fluorescence; cells loaded with 200 µM oleic acid. inhibition, % at 12.5 µM. actives 0.66% (n = 230,000). AID 651582, 2012;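 active means pattern-corrected inhibition of lipid staining of at least 50% with the nuclear-stain viability signal not falling by more than 50%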;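 further: 0% = DMSO wells and 100% = triacsin C control wells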
# NTR1 ag: agonists of human NTR1, primary screen, imaging, U2OS cells, beta-arrestin-GFP, high content; activation, % at 20 µM; Neurotensin receptor type 1 (Homo sapiens), P30989; actives 0.17% (n = 330,000); NTR1-U2OS beta-arrestin-GFP spot imaging, agonist mode;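 active means activation at or above 40% of the spot to cytoplasm intensity ratio, with at least 20 cells analyzed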;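 further: 0% = DMSO without peptide and 100% = 100 nM NTR1 peptide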
# GRK2 inh: compounds blocking aptamer binding on GRK2 – biochemical, human GRK2, bead flow cytometry, HTS, primary screen | actives 0.59% (n = 330,000) | AID 488847, 2010 | FAM-aptamer displacement from GRK2 | inhibition of aptamer binding, % at 10 µM;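 active means inhibition of aptamer binding above 40%, roughly 3 SD of noise, on plates passing a quality check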;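 further: median bead fluorescence of bound FAM aptamer so fluorescent compounds give negative values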
# Target sequence (P25098 whole entry, looked up): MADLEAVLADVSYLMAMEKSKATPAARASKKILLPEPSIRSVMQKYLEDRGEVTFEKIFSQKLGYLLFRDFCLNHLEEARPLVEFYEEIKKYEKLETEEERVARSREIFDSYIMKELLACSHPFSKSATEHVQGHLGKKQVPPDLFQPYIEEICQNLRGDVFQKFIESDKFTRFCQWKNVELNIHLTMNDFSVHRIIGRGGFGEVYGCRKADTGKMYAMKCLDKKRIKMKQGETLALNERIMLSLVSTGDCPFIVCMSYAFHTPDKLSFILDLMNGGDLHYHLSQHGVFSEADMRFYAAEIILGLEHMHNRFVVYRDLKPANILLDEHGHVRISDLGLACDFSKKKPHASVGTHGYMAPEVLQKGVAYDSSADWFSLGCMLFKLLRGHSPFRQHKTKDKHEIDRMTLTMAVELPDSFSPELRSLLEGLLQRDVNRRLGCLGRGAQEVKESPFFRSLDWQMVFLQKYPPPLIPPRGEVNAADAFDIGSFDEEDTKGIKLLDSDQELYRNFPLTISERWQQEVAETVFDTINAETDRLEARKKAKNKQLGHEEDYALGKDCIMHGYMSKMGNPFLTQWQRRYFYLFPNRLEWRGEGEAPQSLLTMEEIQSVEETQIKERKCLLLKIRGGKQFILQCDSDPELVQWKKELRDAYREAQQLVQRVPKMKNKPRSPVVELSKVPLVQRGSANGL
# B2AR ag: beta2AR agonists driving receptor internalization, primary screen, cell-based, FAP fluorogen, flow cytometry; Am2.2-beta2AR cells; response, % (no concentration beside the values); actives 0.43% (n = 340,000);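 active means response above a set limit, near 3 SD of response in nonfluorescent compounds, cut at about 42% in these data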
# B2AR ag CP1: beta2AR agonists via receptor internalization, confirmation, cell-based, FAP fluorogen, flow cytometry, single point, cherry pick 1; shares compounds with B2AR ag; Am2.2-beta2AR cells, FAP surface receptor; stronger effect = lower value; percent response (surface receptor), % at 10 µM; actives 25% (n = 1,100); AID 540358, 2011;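 active means surface receptor percent response at or below 58%, roughly 3 SD from nonfluorescent compounds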
# FAP fluor counter: flagged in Am2.2 fluorescence counterscreen for beta-2AR agonists; shares compounds with B2AR ag; Am2.2 cells, FAP fluorogen flow cytometry; stronger effect = lower value; calls only at 10 µM; 1,100 tested, under 10 active; AID 588765;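 active means percent response below a set limit in fluorescence channel 1 and below 50% in channel 8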
# Arr AP2 CP1: inhibitors of arrestin peptide binding to AP2, confirmation, biochemical, cherry pick 1, flow cytometry beads; actives 2% (n = 1,300); shares compounds with Arr AP2 block; GST-AP2 beads, FITC arrestin peptide binding; GST-fused beta2-adaptin appendage, R879A mutant; inhibition, % at 10 µM;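 active means inhibition above a set limit, roughly 3 SD of non-fluorescent compound noise, cut at about 38% in these data; inactive means inhibition at or below that limit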;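 further: loss of bead fluorescence from 50 nM FITC arrestin peptide bound to appendage; 0% = negative control wells and 100% = excess unlabelled arrestin peptide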
# GST-FITC bead: GST-fluorescein capture on glutathione beads, confirmation, artefact control for arrestin-AP2 inhibitor project, biochemical, cherry pick 1, flow cytometry; GST-fluorescein binding to GSH beads, fluorescence, counter-screen; shares compounds with Arr AP2 block; inhibition, % at 10 µM; actives 2% (n = 1,300);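 active means inhibition above 50%, about 3 SD of the inhibition seen with non-fluorescent compounds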;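 further: fluorescein maleimide labelled GST captured on 4 micron glutathione beads; higher means more loss of bead fluorescence from quenching or blocked binding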
# TAG conf: triacylglycerol accumulation inhibitors, retest, confirmation, cell-based, single concentration, Nile Red fluorescence, H9c2 | shares compounds with H9c2 TAG inh | H9c2 lipid accumulation; cells loaded with 200 µM oleic acid | inhibition, % at 12.5 µM | actives 71% (n = 990);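 active means mean inhibition across replicates of 40% or more; inactive means mean inhibition below 40%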;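 further: plate controls were DMSO only wells for no effect and Triacsin C treated wells for full effect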
# * hit, by the source's call; i = inactive; nt = no result shown.
SMILES,Arr AP2 block,Hep lipid drop,H9c2 TAG inh,NTR1 ag,GRK2 inh,B2AR ag,B2AR ag CP1,FAP fluor counter,others
CCN(CC)c1ccc(NS(=O)(=O)c2ccc(-c3ccc(=O)[nH]n3)o2)c(C)c1,57.1*,-11.8,nt,0.1,12.0,7.8,nt,nt,Arr AP2 CP1=2.2;GST-FITC bead=6.4
COc1ccc(NC(=O)COC(=O)c2ccc(S(=O)(=O)N(C)c3ccccc3OC)cc2)c(OC)c1,nt,9.2,nt,nt,nt,nt,nt,nt,
COc1ccc(C(CCNCc2ccc(OC(C)C)cc2)c2ccccc2OC)cc1 (configuration not stated),-3.1,-3.4,nt,25.3,0.0,23.5,54.1*,i,
NC(=O)CSc1nnc(NC(=O)C23CC4CC(CC(C4)C2)C3)s1,3.0,11.4,nt,2.5,0.0,-6.0,nt,nt,
CC(Sc1nc(-c2ccccc2)cc(C(F)(F)F)n1)C(=O)N1CCOCC1 (configuration not stated),-4.2,-5.7,11.8,0.8,0.0,90.7*,13.5*,i,
O=C(O)CN1C(=O)CSc2ccccc21,-7.4,nt,3.4,-1.4,1.0,-3.4,nt,nt,
CCOC(=O)C1CCN(c2cc3c(cc2NC(=O)c2ccccc2F)n(C)c(=O)n3C)CC1,34.5,-1.7,nt,2.9,1.0,-4.1,nt,nt,Arr AP2 CP1=-9.9;GST-FITC bead=5.5
COc1ccc(NC(=O)Cn2nnc(-c3ccccc3NC(=O)C3CC3)n2)cc1,18.5,nt,nt,-0.9,0.0,-1.0,118.6,i,
COc1ncnc2c1oc1nc(C)c3c(c12)CC(C)(C)OC3,9.9,12.4,12.8,-0.7,2.0,8.6,78.8,i,
CCCc1nc2oc3c(NCCN(C)C)ncnc3c2c2c1CCCC2,12.4,nt,57.6*,12.9,0.0,14.4,129.7,i,TAG conf=23.9
CC1CC2(C)Oc3ccccc3CC2C(C)C1CNCCCN(C)C (configuration not stated),8.3,-11.0,82.2*,2.3,5.0,42.1*,77.5,i,TAG conf=44.2*
O=C(O)c1cc(S(=O)(=O)Nc2ccc(OCc3ccccc3)cc2)ccc1Br,5.8,2.0,nt,0.8,2.0,-1.5,nt,nt,
COCCNC(=O)c1cc2sccc2n1C,16.6,10.5,-6.4,0.2,1.0,3.2,nt,nt,
Clc1ccc(Cl)c(OCCCCNCc2ccccc2)c1,9.4,10.5,-10.1,2.1,0.0,46.1*,113.7,i,
CCOC(=O)c1c(NC(=O)COc2ccccc2C#N)sc2c1CC(C)(C)NC2(C)C,-2.8,21.2,47.8,-2.1,0.0,5.5,nt,nt,
COC(=O)Cc1ccc(NC(=S)N2CCCCC2C)cc1 (configuration not stated),57.0*,-6.8,1.6,1.9,4.0,16.0,nt,nt,Arr AP2 CP1=-10.3;GST-FITC bead=3.3
CCN(CC)CCNc1ncnc2c1sc1nc(N3CCCC3)c3c(c12)CC(C)(C)OC3,-1.4,nt,56.0*,7.7,0.0,65.1*,95.9,i,TAG conf=45.5*
CCOc1ccc(CCNC(=O)COC(=O)COc2cc(C)cc(C)c2)cc1OCC,-3.0,nt,-10.4,0.4,0.0,-6.9,nt,nt,
Cc1ccc(OCCC(=O)Nc2ccc3c(c2)OCO3)cc1,7.3,nt,13.9,-2.2,3.0,-13.8,nt,nt,Arr AP2 CP1=1.3;GST-FITC bead=-6.4
Cc1ccc(CNC(=O)CCCCn2c(=O)[nH]c3ccsc3c2=O)cc1,24.8,1.2,-11.8,1.6,2.0,12.3,120.5,i,
OC(Cc1cccnc1)c1ccccc1 (configuration not stated),8.3,nt,-12.0,nt,nt,-4.3,nt,nt,
COc1ccc(NC(=O)N(CCCN(C)C)Cc2cc3cc(OC)ccc3[nH]c2=O)cc1,0.9,7.8,nt,-0.1,0.0,-0.8,nt,nt,
CC1CCN(CC(=O)c2cccs2)CC1,8.9,0.8,4.4,-1.3,0.0,-0.2,nt,nt,
CC(C)CN(C(=O)c1ccc2c(c1)OCCO2)c1c(N)n(Cc2ccccc2)c(=O)[nH]c1=O,15.5,nt,-16.3,-0.2,0.0,66.3*,107.0,i,
OC(CNC1Cc2ccccc2C1)c1ccccc1 (configuration not stated),16.3,nt,nt,-0.5,0.0,-10.5,122.5,i,
Cc1ccc(-n2nnc3c(SCC(=O)NCC4CCCO4)ncnc32)cc1 (configuration not stated),10.7,4.0,-6.7,6.4,0.0,51.0*,92.2,i,
Cc1cc(S(=O)(=O)N2CCCC2)ccc1OCC(=O)Nc1ccccc1,64.5*,2.1,-1.1,-1.5,0.0,7.0,104.4,i,Arr AP2 CP1=-8.3;GST-FITC bead=-12.9
NC(=S)NN=C1c2cc(OCCN3CCOCC3)ccc2-c2ccc(OCCN3CCOCC3)cc21,-2.1,28.8,nt,30.2,0.0,25.5,nt,nt,
OC(C#Cc1ccccn1)c1cccs1 (configuration not stated),99.1*,nt,-12.4,2.8,2.0,62.7*,117.6,i,Arr AP2 CP1=-5.7;GST-FITC bead=-1.3
